According to ChEMBL document CHEMBL4765243, “Discovery of Novel Bromophenol-Thiosemicarbazone Hybrids as Potent Selective Inhibitors of Poly(ADP-ribose) Polymerase-1 (PARP-1) for Use in Cancer” (J Med Chem, 2019):
Activity calls are given as the source filed them. The calls are words filed in the database; no cut-off is given here.

Key:
SK-OV-3 [1] = assay: Induction of ROS generation in human SKOV3 cells assessed as fold increase in ROS level at 2.5 uM incubated for 48 hrs by DCFH-DA staining based flow cytometry relative to control; assay type: functional
Bel-7402 [2] = assay: Antiproliferative activity against human Bel-7402 cells assessed as cell growth inhibition at 20 uM incubated for 48 hrs by MTT assay relative to control; assay type: functional
SK-OV-3 [3] = assay: Induction of cell cycle arrest in human SKOV3 cells assessed as reduction in cyclin B1 expression at 2.5 to 10 uM incubated for 48 hrs by western blot analysis; assay type: functional, cell-based; conditions: dose 2.5-10 µM
[4] = molecular target: Poly [ADP-ribose] polymerase 2 (Homo sapiens, UniProt Q9UGN5); assay: Inhibition of human recombinant N-terminal GST-tagged PARP-2 expressed in Baculovirus infected Sf9 cells assessed as reduction in NAD+-dependent ADP ribosylation using histone mixture (H2A and H2B) as substrate in presence of activated DNA incubated for 30 mins by chemiluminescence assay
[5] = Volume of distribution at steady state in Sprague-Dawley rat at 2 mg/kg, iv by LC/MS/MS analysis; assay type: ADME, organism-based; conditions: in vivo, read-out: Vdss
Outline: (§1)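 Male Sprague-Dawley rats, 4 per group, dosed once orally at 10 mg/kg or intravenously at 2 mg/kg. Blood taken from the saphenous vein for plasma. Drug levels measured by LC-MS-MS, with parameters derived by noncompartmental analysis.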

SK-OV-3 [6] = assay: Induction of cell cycle arrest in human SKOV3 cells assessed as accumulation at G2/M phase incubated for 48 hrs by propidium iodide staining based flow cytometry analysis; assay type: functional
Outline: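 SK-OV-3 cells in 6-well plates incubated 24 h, then treated 48 h. Cells harvested, fixed, stained with propidium iodide and analysed by flow cytometry.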

SK-OV-3 [7] = assay: Induction of autophagy in human SKOV3 cells assessed as increase in Beclin-1 protein level at 10 uM incubated for 48 hrs by western blot analysis; assay type: functional, cell-based
Outline: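 SK-OV-3 cells in 6-well plates treated 48 h. Lysates separated by 8-15% SDS-PAGE and transferred to PVDF. Membranes blocked in 5% milk and probed overnight at 4 °C with LC3 or Beclin 1 antibodies. HRP secondary applied 1 h at room temperature; detection by ECL.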

SK-OV-3 [8] = assay: Antitumor activity against human SKOV3 cells xenografted in Balb/c nude mouse assessed as increase in gamma-H2AX protein expression in tumor at 25 to 50 mg/kg, po for 21 days by western blot analysis; assay type: functional, organism-based; conditions: dose 25-50 mg/kg, time 21.0 day
Outline: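 SK-OV-3 xenografts in female BALB/c nude mice were dosed orally at 25 or 50 mg/kg in 0.5% CMC-Na for 21 days. Tumours were then snap-frozen in liquid nitrogen or fixed in 10% neutral-buffered formalin. Analysis used western blotting, H&E and immunohistochemistry on paraffin sections (Ki67, γ-H2AX).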

[9] = Subacute toxicity in SPF Kunming mouse assessed as change in kidney at 1000 mg/kg, po administered for 14 days by H and E staining based microscopic analysis; assay type: organism-based; conditions: in vivo, 336 h, time 14 day
Outline: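 Twenty SPF Kunming mice (18 - 22 g), half male and half female, randomised into 2 groups of 5 males + 5 females. Treated group dosed orally at 1000 mg/kg once daily for 14 days. Death, clinical signs and body weight monitored. After 14 days: isoflurane anaesthesia, decapitation, tissues collected for H&E histology.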

[10] = molecular target: Poly [ADP-ribose] polymerase 1 (Homo sapiens, UniProt P09874); assay: Inhibition of PARP-1 in human SKOV3 cells assessed as decrease in MCM2 protein expression level at 2.5 to 10 uM incubated for 48 hrs by western blot analysis; assay type: cell-based; conditions: SK-OV-3, dose 2.5-10 µM
Outline: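 SK-OV-3 cells were grown in McCOY's 5A, seeded in 6-well plates and treated for 48 h. Lysate proteins were separated by 8-15 % SDS-PAGE and transferred to PVDF membranes. Membranes were blocked in 5 % nonfat milk, probed with primary antibody overnight at 4 °C and with HRP secondary antibody for 1 h at room temperature, then detected by enhanced chemiluminescence. Images are representative of 3 independent experiments.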

SK-OV-3 [11] = assay: Induction of ROS generation in human SKOV3 cells assessed as fold increase in ROS level at 5 uM incubated for 48 hrs by DCFH-DA staining based flow cytometry relative to control; assay type: functional
[12] = Oral bioavailability in Sprague-Dawley rat at 10 mg/kg by LC/MS/MS analysis; assay type: ADME, organism-based; conditions: in vivo; outline: as §1
SK-OV-3 [13] = assay: Induction of apoptosis in human SKOV3 cells assessed as decrease in Bcl-2 expression at 2.5 to 10 uM incubated for 48 hrs by western blot analysis; assay type: functional, cell-based; conditions: dose 2.5-10 µM
Bel-7402 [14] = assay: Antiproliferative activity against human Bel-7402 cells assessed as cell growth inhibition incubated for 48 hrs by MTT assay; assay type: functional, cell-based; conditions: Bel-7402, 48 h
Outline: (§2)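 Cells seeded in 96-well plates and exposed to compounds for 48 h; viability read by MTT. Each experiment repeated three times. SK-OV-3 grown in McCOY's 5A, Bel-7402 and HL-7702 in RPMI-1640, HepG2 in DMEM, Caco-2 in MEM.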

[15] = Tmax in Sprague-Dawley rat at 2 mg/kg, iv by LC/MS/MS analysis; assay type: ADME, organism-based; conditions: in vivo; outline: as §1
HepG2 = assay: Antiproliferative activity against human HepG2 cells assessed as cell growth inhibition incubated for 48 hrs by MTT assay; assay type: functional, cell-based; conditions: HepG2, 48 h; outline: as §2
[16] = Half-life in Sprague-Dawley rat at 10 mg/kg, po by LC/MS/MS analysis; assay type: ADME, organism-based; conditions: in vivo; outline: as §1
SK-OV-3 [17] = assay: Antiproliferative activity against human SK-OV-3 cells assessed as cell growth inhibition at 20 uM incubated for 48 hrs by MTT assay relative to control; assay type: functional
SK-OV-3 [18] = assay: Induction of apoptosis in human SKOV3 cells at 2.5 to 10 uM incubated for 48 hrs by annexin V-FITC/PI based flow cytometric analysis; assay type: functional, cell-based; conditions: dose 2.5-10 µM
Outline: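 SK-OV-3 cells treated 48 h, then harvested, stained with Annexin V/PI and analysed by flow cytometry.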

SK-OV-3 [19] = assay: Antiproliferative activity against human SK-OV-3 cells assessed as cell growth inhibition incubated for 48 hrs by MTT assay; assay type: functional, cell-based; conditions: SK-OV-3, 48 h; outline: as §2
SK-OV-3 [20] = assay: Induction of ROS generation in human SKOV3 cells assessed as fold increase in ROS level at 10 uM incubated for 48 hrs by DCFH-DA staining based flow cytometry relative to control; assay type: functional
[21] = MRT in Sprague-Dawley rat at 10 mg/kg, po by LC/MS/MS analysis; assay type: ADME, organism-based; conditions: in vivo; outline: as §1
[22] = Acute toxicity in SPF Kunming mouse assessed as lethal dose administered orally as single dose and measured upto 14 days post drug administration; conditions: in vivo, po, time <=14 day
Outline: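 Single oral dose groups at 0 (physiological saline blank, equal volume), 100, 500 and 1000 mg/kg. Mice housed with free access to water and food in stainless cages, 25 ± 1 °C, 12-h light/dark cycle. Survival, body weight and abnormalities recorded up to 14 days post-treatment.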

[23] = Acute toxicity in SPF Kunming mouse assessed as mortality at 100 to 1000 mg/kg, po administered as single dose and measured upto 14 days post drug administration; assay type: organism-based; conditions: in vivo, 336 h, dose 100-1000 mg/kg, time <=14 day
Caco-2 = assay: Antiproliferative activity against human Caco-2 cells assessed as cell growth inhibition incubated for 48 hrs by MTT assay; assay type: functional, cell-based; conditions: Caco-2, 48 h; outline: as §2

Poly [ADP-ribose] polymerase 1, sequence (P09874 whole entry): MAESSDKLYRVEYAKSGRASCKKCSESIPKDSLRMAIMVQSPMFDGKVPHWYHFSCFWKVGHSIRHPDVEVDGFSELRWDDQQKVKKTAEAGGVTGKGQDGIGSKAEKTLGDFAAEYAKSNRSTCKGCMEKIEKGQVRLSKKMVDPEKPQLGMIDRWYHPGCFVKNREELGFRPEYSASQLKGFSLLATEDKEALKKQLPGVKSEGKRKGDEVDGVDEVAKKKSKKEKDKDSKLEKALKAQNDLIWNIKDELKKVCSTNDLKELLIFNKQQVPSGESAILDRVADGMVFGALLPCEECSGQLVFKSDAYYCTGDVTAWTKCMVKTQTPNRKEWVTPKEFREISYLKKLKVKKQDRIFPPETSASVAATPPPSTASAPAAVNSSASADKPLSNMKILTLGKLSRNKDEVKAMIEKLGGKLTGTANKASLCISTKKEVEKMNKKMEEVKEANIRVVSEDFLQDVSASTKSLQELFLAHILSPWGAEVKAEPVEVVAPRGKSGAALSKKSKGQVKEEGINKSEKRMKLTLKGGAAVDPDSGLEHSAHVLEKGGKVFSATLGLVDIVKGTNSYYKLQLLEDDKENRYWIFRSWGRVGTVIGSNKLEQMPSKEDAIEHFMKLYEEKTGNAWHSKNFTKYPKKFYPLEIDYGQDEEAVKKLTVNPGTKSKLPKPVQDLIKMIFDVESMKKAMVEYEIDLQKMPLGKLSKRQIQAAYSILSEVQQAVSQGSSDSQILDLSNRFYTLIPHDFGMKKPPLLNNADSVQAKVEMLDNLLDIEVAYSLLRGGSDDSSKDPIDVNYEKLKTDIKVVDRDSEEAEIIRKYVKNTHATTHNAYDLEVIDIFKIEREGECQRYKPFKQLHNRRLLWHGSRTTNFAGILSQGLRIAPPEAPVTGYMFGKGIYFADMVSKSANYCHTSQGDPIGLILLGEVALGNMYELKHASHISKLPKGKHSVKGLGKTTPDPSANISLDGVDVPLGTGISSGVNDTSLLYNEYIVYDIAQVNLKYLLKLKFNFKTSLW
Poly [ADP-ribose] polymerase 2, sequence (Q9UGN5 whole entry): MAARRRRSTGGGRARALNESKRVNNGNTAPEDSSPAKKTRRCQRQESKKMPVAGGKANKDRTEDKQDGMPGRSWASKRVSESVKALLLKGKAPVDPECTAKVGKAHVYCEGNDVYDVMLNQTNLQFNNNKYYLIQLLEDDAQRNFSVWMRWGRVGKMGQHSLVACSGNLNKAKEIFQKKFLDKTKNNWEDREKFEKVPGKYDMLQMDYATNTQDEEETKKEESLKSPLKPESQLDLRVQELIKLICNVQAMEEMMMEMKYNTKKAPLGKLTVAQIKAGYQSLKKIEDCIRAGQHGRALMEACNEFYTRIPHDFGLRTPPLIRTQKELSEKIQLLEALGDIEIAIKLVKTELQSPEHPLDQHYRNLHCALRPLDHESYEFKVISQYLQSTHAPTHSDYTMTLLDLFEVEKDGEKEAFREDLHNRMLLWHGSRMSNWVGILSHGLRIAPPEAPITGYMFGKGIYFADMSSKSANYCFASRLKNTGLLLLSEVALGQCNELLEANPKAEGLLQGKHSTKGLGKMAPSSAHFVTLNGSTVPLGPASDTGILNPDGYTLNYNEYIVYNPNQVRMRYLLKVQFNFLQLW

With `COc1cc(/C=N/NC(N)=S)c(Br)c(Br)c1OC` the “fold change (FC)” value (SK-OV-3 [1]) was 1.76, the inhibition at 20 µM (Bel-7402 [2]) was 63.5% and the Activity (SK-OV-3 [3]) was “Active”. For the same compound, the IC50 [4] was > 1 µM, the Vd [5] was 6.1 L/kg and the Activity (SK-OV-3 [6]) was “Dose-dependent effect”. The Activity (SK-OV-3 [7]) was “Active”, the Activity (SK-OV-3 [8]) was “Active” and the Activity [9] was “Non-Toxic”. For the same compound, the inhibition [10] was “Active”, the “fold change (FC)” value (SK-OV-3 [11]) was 2.51 and the F [12] was 47.3%. The Activity (SK-OV-3 [13]) was “Active”, the IC50 (Bel-7402 [14]) was 5.45 µM and the Tmax [15] was 4.8 min. For the same compound, the IC50 (HepG2) was 4.6 µM, the half-life [16] was 2.6 h and the inhibition at 20 µM (SK-OV-3 [17]) was 100%. The Activity (SK-OV-3 [18]) was “Active”, the IC50 (SK-OV-3 [19]) was 2.39 µM and the “fold change (FC)” value (SK-OV-3 [20]) was 3.04. For the same compound, the MRT [21] was 3.76 h, the LD50 at 336 h [22] was 1000 mg/kg and the Activity [23] was “Non-Toxic”. For the same compound, the IC50 (Caco-2) was 20.5 µM.
